Source: ChEMBL document CHEMBL1671639, “Sitamaquine sensitivity in Leishmania species is not mediated by drug accumulation in acidocalcisomes” (Antimicrob Agents Chemother, 2008)
pEC50: −log10 of the molar value. One block for each compound: values may come before it.

Assays:
Leishmania major [1] = experiment: Antiparasitic activity against wild type amastigotes of Leishmania major AP3-complemented after 3 days by Alamar blue assay; type: functional, organism-based; details: 72 h
Leishmania major [2] = experiment: Antiparasitic activity against amastigotes of delta-null mutant Leishmania major AP3 after 3 days by Alamar blue assay; type: functional, organism-based; details: AP3, 72 h
Leishmania donovani [3] = experiment: Drug uptake in 1 mM N-ethylmaleimde pretreated Leishmania donovani at 5 uM after 15 mins by liquid scintillation counting; type: ADME, organism-based; details: in vivo, 0.25 h
In short: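 Parasites were treated with 1 mM NEM for 15 min on ice, then resuspended in fresh HBS. Cells at 2 × 10^7/ml were given 5 μM [14C]sitamaquine for 15 min at 28°C. Washing was 10 min on ice in PBS with 100 μM sitamaquine, then twice in PBS. Lysates in 1% Triton X-100 were read by scintillation counting, with Bradford protein.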

Leishmania major [4] = experiment: Drug uptake in Leishmania major MHOM/JL/80/Friedlin AP3delta-null mutant at 5 uM for 15 mins by liquid scintillation counting; type: ADME, organism-based; details: in vivo, 0.25 h
In short: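 Promastigotes from 48-h cultures were washed in PBS and resuspended at 2 × 10^7/ml in HEPES-buffered saline, pH 7. They were exposed to 5 μM [14C]sitamaquine for 15 min, chilled on ice, then washed 10 min on ice in PBS with 100 μM unlabelled sitamaquine and twice more in PBS. Pellets were lysed in 1% Triton X-100. Scintillation counts were normalised to Bradford protein.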

Leishmania major [5] = experiment: Drug uptake in AP3-complemented Leishmania major MHOM/JL/80/Friedlin at 5 uM for 15 mins by liquid scintillation counting; type: ADME, organism-based; details: in vivo, 0.25 h
In short: (§1)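 PBS-washed parasites at 2 × 10^7/ml in HBS (pH 7) were incubated with 5 μM [14C]sitamaquine for 15 min at 28°C or 4°C. Washing was 10 min on ice in PBS or PBS with 100 μM unlabeled sitamaquine, then twice in PBS. Cell-associated radioactivity in 1% Triton X-100 lysates was counted by liquid scintillation and related to Bradford protein.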

Leishmania sp. = experiment: Antiparasitic activity against promastigotes of Leishmania sp. after 3 days by Alamar blue assay; type: functional, organism-based; details: 72 h
In short: (§2)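 Promastigotes grown at 28°C in RPMI 1640-modified medium with 20% heat-inactivated FBS and harvested after 48 h of growth. Exposed to increasing sitamaquine concentrations for 72 h at 28°C. Growth read by Alamar Blue fluorescence (excitation 530 nm, emission 585 nm). EC50 taken as the concentration giving 50% growth inhibition. Run three times in duplicate.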

Leishmania donovani [6] = experiment: Drug uptake in Leishmania donovani at 5 uM after 15 mins at 4 degC by liquid scintillation counting; type: ADME, organism-based; details: in vivo, 0.25 h; in short: as §1
Leishmania donovani [7] = experiment: Drug uptake in Leishmania donovani at 5 uM after 15 mins at 28 degC by liquid scintillation counting; type: ADME, organism-based; details: in vivo, 0.25 h; in short: as §1
Leishmania donovani [8] = experiment: Drug uptake in Leishmania donovani at 5 uM after 15 mins at pH 8 by liquid scintillation counting; type: ADME, organism-based; details: in vivo, pH 8, 0.25 h
In short: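 Parasites were incubated at 28°C with [14C]sitamaquine in HBS adjusted to various pHs, up to pH 8. Cells were chilled, then washed 10 min on ice in PBS with 100 μM sitamaquine and twice in PBS. Uptake was quantified by liquid scintillation counting of Triton X-100 lysates, with Bradford protein. Means of three independent experiments.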

Leishmania donovani [9] = experiment: Drug uptake in Leishmania donovani at 10 uM for 10 mins by flow cytometry in presence of 20 mM NH4Cl acidic organelles alkalinization inducer; type: ADME, organism-based; details: in vivo
Leishmania donovani [10] = experiment: Drug uptake in Leishmania donovani at 10 uM for 10 mins by flow cytometry in presence of ionophores monensin; type: ADME, organism-based; details: in vivo
Leishmania donovani [11] = experiment: Drug uptake in Leishmania donovani at 10 uM for 10 mins by flow cytometry in presence of nigericin; type: ADME, organism-based; details: in vivo
Leishmania donovani [12] = experiment: Drug uptake in Leishmania donovani MHOM/ET/67/L82 assessed as reduction in fluorescence of LysoTracker Green by Flow cytometry analysis; type: ADME, organism-based; details: in vivo
In short: (§3)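 Promastigotes at 4 × 10^6 cells/ml were loaded with 100 nM LysoTracker Green DND-26 in HBS for 10 min at 28°C. They were then exposed to 1, 10 or 30 μM sitamaquine for 15 min at 28°C, washed and resuspended in PBS. Flow cytometry used 488 nm excitation and 515–545 nm emission after gating out dead cells and debris. Signal expressed as % of untreated.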

Leishmania donovani [13] = experiment: Drug uptake in Leishmania donovani MHOM/IN/80/DD8 assessed as reduction in fluorescence of LysoTracker Green by Flow cytometry analysis; type: ADME, organism-based; details: in vivo; in short: as §3
Leishmania tropica [14] = experiment: Drug uptake in Leishmania tropica MHOM/SU/60/LCR-L39 assessed as reduction in fluorescence of LysoTracker Green by Flow cytometry analysis; type: ADME, organism-based; details: in vivo; in short: as §3
Leishmania tropica [15] = experiment: Drug uptake in Leishmania tropica MHOM/SU/74/SAF-K27 assessed as reduction in fluorescence of LysoTracker Green by Flow cytometry analysis; type: ADME, organism-based; details: in vivo; in short: as §3
Leishmania donovani [16] = experiment: Antiparasitic activity against Leishmania donovani MHOM/ET/67/L82 after 3 days by Alamar blue assay; type: functional, organism-based; details: MHOM/ET/67/L82, 72 h; in short: as §2
Leishmania infantum = experiment: Antiparasitic activity against Leishmania infantum MHOM/ES/1993/BCN-99 after 3 days by Alamar blue assay; type: functional, organism-based; details: MHOM/ES/1993/BCN-99, 72 h; in short: as §2
Leishmania mexicana = experiment: Antiparasitic activity against Leishmania mexicana M9012 after 3 days by Alamar blue assay; type: functional, organism-based; details: M9012, 72 h; in short: as §2
Leishmania braziliensis = experiment: Antiparasitic activity against Leishmania braziliensis MHOM/PE/03/LH2419 after 3 days by Alamar blue assay; type: functional, organism-based; details: MHOM/PE/03/LH2419, 72 h; in short: as §2
Leishmania tropica [17] = experiment: Antiparasitic activity against Leishmania tropica MHOM/SU/60/LCR-L39 after 3 days by Alamar blue assay; type: functional, organism-based; details: MHOM/SU/60/LCR-L39, 72 h; in short: as §2

SMILES: CCN(CC)CCCCCCNc1cc(O[14CH3])cc2c(C)ccnc12.Cl.Cl
pEC50 (Leishmania major [1]): 5.37
pEC50 (Leishmania major [2]): 5.41
Drug uptake (Leishmania donovani [3]): Active
Drug uptake (Leishmania major [4]): Not Active
Drug uptake (Leishmania major [5]): Active

Drug uptake (Leishmania donovani [6]): Active
Drug uptake (Leishmania donovani [7]): Active
Drug uptake (Leishmania donovani [8]): Active
Drug uptake (Leishmania donovani [9]): Not Active
Drug uptake (Leishmania donovani [10]): Not Active
Drug uptake (Leishmania donovani [11]): Not Active
Drug uptake (Leishmania donovani [12]): Active
Drug uptake (Leishmania donovani [13]): Active
Drug uptake (Leishmania tropica [14]): Active
Drug uptake (Leishmania tropica [15]): Active
SMILES: CCN(CC)CCCCCCNc1cc(OC)cc2c(C)ccnc12.Cl.Cl
pEC50 (Leishmania sp.): 5.24
pEC50 (Leishmania donovani [16]): 5.02
pEC50 (Leishmania infantum): 5.02
pEC50 (Leishmania mexicana): 5.02
pEC50 (Leishmania braziliensis): 5.02
pEC50 (Leishmania tropica [17]): 5.02
